Test results published in ChEMBL document CHEMBL2069242, “Structure and activity relationship in the (S)-N-chroman-3-ylcarboxamide series of voltage-gated sodium channel blockers” (Bioorg Med Chem Lett, 2012).
Values after ≈ are worked out from the molar mass of the structure shown. Active and inactive are the calls of the source. No cut-off for these calls is given here.

Experiments:
[1] = system: Liver microsomes; assay: Intrinsic clearance in human liver microsomes assessed per ug of protein; format: ADME, Microsome
[2] = system: Liver microsomes; assay: Intrinsic clearance in rat liver microsomes assessed per ug of protein; format: ADME, Microsome
[3] = target: Sodium channel protein type 5 subunit alpha (Homo sapiens, UniProt Q14524); assay: Inhibition of human NaV1.5 expressed in CHO cells by IonWorks assay; format: cell-based
Chain of Sodium channel protein type 5 subunit alpha (Q14524 whole entry): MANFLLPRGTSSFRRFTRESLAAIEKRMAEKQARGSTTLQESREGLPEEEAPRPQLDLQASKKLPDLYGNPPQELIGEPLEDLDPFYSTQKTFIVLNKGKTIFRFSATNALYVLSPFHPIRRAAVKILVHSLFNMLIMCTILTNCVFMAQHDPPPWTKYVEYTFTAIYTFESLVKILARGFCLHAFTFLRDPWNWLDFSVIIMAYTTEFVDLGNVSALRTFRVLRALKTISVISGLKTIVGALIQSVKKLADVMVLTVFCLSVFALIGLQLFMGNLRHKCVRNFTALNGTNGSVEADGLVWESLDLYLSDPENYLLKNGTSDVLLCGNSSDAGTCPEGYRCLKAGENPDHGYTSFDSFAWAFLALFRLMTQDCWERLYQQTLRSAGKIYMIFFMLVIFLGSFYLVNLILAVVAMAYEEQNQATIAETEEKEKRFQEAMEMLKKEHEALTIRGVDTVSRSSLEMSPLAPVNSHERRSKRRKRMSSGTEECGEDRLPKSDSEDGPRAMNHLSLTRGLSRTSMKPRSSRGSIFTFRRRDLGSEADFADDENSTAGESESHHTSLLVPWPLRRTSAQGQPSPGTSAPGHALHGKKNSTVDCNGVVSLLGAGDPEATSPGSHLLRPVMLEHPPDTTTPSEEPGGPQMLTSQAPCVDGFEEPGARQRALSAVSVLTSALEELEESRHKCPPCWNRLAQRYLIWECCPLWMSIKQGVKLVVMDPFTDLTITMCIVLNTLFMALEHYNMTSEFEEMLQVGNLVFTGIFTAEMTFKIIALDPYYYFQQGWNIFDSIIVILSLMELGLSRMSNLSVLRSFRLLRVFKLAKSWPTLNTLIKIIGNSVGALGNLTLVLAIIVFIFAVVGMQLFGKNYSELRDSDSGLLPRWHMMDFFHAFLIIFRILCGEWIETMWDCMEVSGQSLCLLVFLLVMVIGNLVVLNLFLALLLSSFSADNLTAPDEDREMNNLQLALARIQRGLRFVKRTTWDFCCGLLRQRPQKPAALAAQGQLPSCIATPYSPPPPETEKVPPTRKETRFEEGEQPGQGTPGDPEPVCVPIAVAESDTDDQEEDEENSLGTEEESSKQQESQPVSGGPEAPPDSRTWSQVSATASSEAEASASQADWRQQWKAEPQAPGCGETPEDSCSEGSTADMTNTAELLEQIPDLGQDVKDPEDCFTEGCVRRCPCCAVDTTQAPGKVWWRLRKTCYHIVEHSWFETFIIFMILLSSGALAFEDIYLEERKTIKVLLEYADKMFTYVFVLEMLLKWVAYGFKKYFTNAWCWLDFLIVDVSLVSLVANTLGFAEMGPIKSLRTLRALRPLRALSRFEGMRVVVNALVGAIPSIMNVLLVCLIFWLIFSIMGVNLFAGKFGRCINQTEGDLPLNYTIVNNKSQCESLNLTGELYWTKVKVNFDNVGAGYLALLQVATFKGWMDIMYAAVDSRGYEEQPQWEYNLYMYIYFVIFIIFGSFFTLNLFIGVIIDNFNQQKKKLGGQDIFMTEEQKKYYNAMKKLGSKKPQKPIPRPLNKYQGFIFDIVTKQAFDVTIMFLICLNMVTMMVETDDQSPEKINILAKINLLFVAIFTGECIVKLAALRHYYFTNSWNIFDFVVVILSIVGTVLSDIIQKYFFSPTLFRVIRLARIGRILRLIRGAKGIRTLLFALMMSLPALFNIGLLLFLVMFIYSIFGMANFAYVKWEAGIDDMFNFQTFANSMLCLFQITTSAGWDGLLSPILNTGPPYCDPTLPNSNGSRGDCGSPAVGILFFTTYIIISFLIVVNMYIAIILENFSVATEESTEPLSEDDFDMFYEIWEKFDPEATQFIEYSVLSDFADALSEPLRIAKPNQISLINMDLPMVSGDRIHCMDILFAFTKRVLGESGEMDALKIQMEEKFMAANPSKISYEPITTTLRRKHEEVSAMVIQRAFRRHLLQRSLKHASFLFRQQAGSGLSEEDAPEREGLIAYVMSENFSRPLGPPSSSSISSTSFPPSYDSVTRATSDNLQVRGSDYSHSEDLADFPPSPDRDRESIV

[4] = Solubility of the compound; format: physicochemical
[5] = target: Sodium channel protein type 9 subunit alpha (Homo sapiens, UniProt Q15858); assay: Inhibition of human NaV1.7 expressed in HEK293 cells by whole-cell voltage clamp assay; format: cell-based
Chain of Sodium channel protein type 9 subunit alpha (Q15858 whole entry): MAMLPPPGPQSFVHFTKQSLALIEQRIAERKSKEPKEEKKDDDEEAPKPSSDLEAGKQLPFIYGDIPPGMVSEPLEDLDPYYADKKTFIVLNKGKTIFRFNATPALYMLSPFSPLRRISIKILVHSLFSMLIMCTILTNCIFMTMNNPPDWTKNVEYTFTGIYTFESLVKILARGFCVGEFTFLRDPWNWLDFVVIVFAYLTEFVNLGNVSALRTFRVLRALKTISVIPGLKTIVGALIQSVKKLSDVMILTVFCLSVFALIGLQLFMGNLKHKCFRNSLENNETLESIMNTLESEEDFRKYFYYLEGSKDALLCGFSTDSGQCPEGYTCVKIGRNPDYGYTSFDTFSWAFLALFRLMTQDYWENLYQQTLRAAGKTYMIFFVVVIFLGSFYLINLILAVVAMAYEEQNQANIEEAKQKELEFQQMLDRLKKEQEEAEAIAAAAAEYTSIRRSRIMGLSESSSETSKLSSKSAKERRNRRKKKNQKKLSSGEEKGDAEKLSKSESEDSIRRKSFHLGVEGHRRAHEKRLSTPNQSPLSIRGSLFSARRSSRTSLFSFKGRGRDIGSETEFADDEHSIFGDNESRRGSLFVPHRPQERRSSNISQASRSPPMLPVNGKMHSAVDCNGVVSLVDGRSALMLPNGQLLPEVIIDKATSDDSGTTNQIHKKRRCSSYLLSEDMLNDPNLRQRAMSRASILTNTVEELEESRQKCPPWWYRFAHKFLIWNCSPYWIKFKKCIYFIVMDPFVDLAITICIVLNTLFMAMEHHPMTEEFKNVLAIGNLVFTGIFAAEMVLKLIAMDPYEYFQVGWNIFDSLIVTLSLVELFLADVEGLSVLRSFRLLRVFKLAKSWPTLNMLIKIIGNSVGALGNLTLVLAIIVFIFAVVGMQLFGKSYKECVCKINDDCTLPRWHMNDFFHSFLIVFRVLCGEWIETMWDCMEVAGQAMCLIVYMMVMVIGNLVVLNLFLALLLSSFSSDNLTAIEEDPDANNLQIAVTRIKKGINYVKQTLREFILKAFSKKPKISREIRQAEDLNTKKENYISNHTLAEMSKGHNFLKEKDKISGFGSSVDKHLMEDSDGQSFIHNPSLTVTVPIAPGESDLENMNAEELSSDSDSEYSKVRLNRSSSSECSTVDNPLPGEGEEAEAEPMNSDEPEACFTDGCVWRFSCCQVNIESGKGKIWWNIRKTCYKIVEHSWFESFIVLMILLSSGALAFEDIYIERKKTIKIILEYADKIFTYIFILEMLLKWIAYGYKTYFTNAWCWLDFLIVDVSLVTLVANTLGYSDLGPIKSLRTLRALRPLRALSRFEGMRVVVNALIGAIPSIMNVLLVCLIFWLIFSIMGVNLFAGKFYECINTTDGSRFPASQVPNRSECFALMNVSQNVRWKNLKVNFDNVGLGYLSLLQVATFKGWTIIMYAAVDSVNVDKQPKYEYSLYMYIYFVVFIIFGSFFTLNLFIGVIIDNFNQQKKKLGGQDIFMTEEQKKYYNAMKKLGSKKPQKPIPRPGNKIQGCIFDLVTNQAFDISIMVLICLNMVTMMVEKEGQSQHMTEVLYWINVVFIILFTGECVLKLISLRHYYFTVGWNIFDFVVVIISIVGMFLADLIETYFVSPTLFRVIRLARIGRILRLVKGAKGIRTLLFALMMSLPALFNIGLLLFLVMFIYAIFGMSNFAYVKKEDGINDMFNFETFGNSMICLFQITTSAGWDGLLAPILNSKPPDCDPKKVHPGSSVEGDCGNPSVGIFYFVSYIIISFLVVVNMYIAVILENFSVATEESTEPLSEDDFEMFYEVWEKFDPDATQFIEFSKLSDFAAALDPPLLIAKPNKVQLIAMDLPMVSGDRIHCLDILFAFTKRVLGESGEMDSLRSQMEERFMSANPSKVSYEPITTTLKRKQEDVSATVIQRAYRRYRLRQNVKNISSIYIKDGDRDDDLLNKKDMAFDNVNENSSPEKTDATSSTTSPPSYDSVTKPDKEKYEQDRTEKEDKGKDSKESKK
In short: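 Human NaV1.7 α-subunit stably expressed in HEK293 cells. Currents were recorded by perforated whole-cell automated planar patch clamp (IonWorks Quattro) in D-PBS external solution with 5.5 mM glucose. Cells were held at −65 mV, and a train of eight 30 ms steps to −20 mV at 3 Hz was applied. Half-log serial dilutions were made in DMSO, giving 0.3% DMSO in the recording solution.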

[6] = target: Voltage-gated inwardly rectifying potassium channel KCNH2 (Homo sapiens, UniProt Q12809); assay: Inhibition of human ERG expressed in CHO cells by IonWorks HT assay; format: cell-based
Chain of Voltage-gated inwardly rectifying potassium channel KCNH2 (Q12809 whole entry): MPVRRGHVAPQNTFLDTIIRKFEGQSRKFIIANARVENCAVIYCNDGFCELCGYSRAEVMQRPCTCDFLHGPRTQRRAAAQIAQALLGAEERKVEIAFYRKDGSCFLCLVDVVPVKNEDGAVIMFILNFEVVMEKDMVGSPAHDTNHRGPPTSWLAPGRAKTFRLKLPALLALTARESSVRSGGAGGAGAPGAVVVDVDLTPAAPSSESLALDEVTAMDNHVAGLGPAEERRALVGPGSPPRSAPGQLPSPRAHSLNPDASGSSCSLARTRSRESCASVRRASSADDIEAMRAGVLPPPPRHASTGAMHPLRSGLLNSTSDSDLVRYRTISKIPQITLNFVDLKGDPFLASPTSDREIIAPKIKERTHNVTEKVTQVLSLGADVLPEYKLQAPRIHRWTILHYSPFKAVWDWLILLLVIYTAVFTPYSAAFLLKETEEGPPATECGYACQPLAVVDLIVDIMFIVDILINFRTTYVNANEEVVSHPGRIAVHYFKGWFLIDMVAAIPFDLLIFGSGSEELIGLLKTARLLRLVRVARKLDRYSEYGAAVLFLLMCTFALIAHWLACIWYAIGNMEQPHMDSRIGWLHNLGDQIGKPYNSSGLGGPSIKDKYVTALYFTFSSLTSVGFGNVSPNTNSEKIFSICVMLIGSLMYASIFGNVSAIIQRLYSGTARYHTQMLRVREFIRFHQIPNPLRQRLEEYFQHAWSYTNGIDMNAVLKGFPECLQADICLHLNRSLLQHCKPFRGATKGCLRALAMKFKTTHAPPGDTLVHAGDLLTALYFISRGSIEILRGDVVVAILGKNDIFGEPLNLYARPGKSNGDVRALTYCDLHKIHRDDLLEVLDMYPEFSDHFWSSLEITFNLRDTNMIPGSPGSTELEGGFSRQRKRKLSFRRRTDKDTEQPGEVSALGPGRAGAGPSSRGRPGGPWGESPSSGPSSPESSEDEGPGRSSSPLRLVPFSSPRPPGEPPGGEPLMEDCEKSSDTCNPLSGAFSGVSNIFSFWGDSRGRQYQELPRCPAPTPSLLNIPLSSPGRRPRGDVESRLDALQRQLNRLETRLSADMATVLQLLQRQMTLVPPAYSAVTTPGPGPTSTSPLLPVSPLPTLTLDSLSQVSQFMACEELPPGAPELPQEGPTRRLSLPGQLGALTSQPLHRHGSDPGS

[7] = target: Serotonin (5-HT) receptor (Homo sapiens) (UniProt P30939+P41595+Q13639+P28222+P46098+P08908+P28221+P28223+P28335+P28566+P34969+P50406+P47898+A5X5Y0+O95264+Q70Z44+Q8WXA8); assay: Activity at 5HT receptor; format: protein assay

Structure (SMILES) | CLint [1] [µL/min/mg] | CLint [2] [µL/min/mg] | IC50 [3] [µM] | solubility [4] [µM] | IC50 [5] [nM] | IC50 [6] [µM] | CLH [1] | Activity [7]
COc1ncc(-c2cccc3c2C[C@H](NC(=O)c2ccc(OCC(F)(F)F)nc2)CO3)cn1 | < 10 | < 10 | 6.31 | < 1 |  |  |  | 
CN1CCN(c2cccc3c2C[C@H](NC(=O)c2ccc(OCC(F)(F)F)nc2)CO3)CC1 | < 10 | < 10 | 5.01 | 82 (≈ 36.9 µg/mL) | 794 | 7.94 |  | 
O=C(N[C@@H]1COc2cccc(-c3cncnc3)c2C1)c1ccc(OCCC(F)(F)F)nc1 | 318 | 38 | 3.98 | 23 (≈ 10.2 µg/mL) |  |  |  | 
COc1ncc(-c2cccc3c2C[C@H](NC(=O)c2ccc(OCC(F)(F)F)nc2)CO3)cc1F | 19 | 10 | 3.98 | 1.1 (≈ 0.525 µg/mL) |  |  |  | 
Cc1cnc(-c2cccc3c2C[C@H](NC(=O)c2ccc(COCC(F)(F)F)nc2)CO3)cn1 | < 10 | < 10 | 20 | 82 (≈ 37.6 µg/mL) | 501 |  |  | 
CCCCOc1ccc(C(=O)N[C@@H]2COc3cccc(N4CCN(C)CC4)c3C2)cc1 | 361 | 82 | > 6.31 | 1 (≈ 0.424 µg/mL) | 1000 | 6.31 |  | 
COCCn1nc(C)c(C(=O)N[C@@H]2COc3cccc(-c4cccnc4)c3C2)n1 |  |  | > 31.6 | 396 (≈ 156 µg/mL) |  |  |  | 
Cc1ccc(-n2nc(C)c(C(=O)N[C@@H]3COc4cccc(N5CCN(C)CC5)c4C3)n2)c(C)c1 |  | 9 | 2.51 | 4 (≈ 1.84 µg/mL) | 158 |  | Stable | 
Cc1cc(-c2cccc3c2C[C@H](NC(=O)c2ccc(OCCOCC(F)(F)F)nc2)CO3)cnc1CO |  |  | 5.01 | 18 (≈ 9.32 µg/mL) | 794 |  |  | 
Cc1nn(-c2ccccc2)nc1C(=O)N[C@@H]1COc2cccc(N3CCN(C)CC3)c2C1 | 14 | 4 | 5.01 | 211 (≈ 91.3 µg/mL) | 316 | 7.94 |  | Active
O=C(N[C@@H]1COc2cccc(-c3ccncc3)c2C1)c1ccc(OCC(F)(F)F)nc1 | 59 | 77 | 3.16 | 9 (≈ 3.86 µg/mL) |  | 6.31 |  | 
Cc1cnc(-c2cccc3c2C[C@H](NC(=O)c2ccc(OCC(F)(F)F)nc2)CO3)cn1 | 16 | < 10 | > 3.16 | < 1 | 79.4 | > 31.6 |  | 
Cc1nn(-c2ccccc2)nc1C(=O)N[C@@H]1COc2cccc(-c3ccncc3)c2C1 |  |  | > 31.6 | 2 (≈ 0.823 µg/mL) |  | 3.98 |  | 
Cc1nn(CC(C)C)nc1C(=O)N[C@@H]1COc2cccc(-c3cccnc3)c2C1 |  |  | > 31.6 | 393 (≈ 154 µg/mL) |  |  |  | 
COc1ncc(-c2cccc3c2C[C@H](NC(=O)c2ccc(COCC(F)(F)F)nc2)CO3)cn1 | < 10 | < 10 | 10 | 145 (≈ 68.8 µg/mL) | 251 | 15.8 |  | 
